# Measured values gathered from unrelated publications.
# CDK2: Cyclin-dependent kinase 2 (CDK2, Homo sapiens, UniProt P24941)
# CDK2 with cyclin A: Cyclin-dependent kinase 2, with cyclin A (CDK2, Homo sapiens, UniProt P24941)
# CDK2 with cyclin E: Cyclin-dependent kinase 2, with cyclin E (CDK2, Homo sapiens, UniProt P24941)
SMILES,target,observed,action,technique,tested at,measurement,result
NS(=O)(=O)c1cc(NC(=O)Cc2ccccc2)ccc1Oc1cccc(Cl)c1,CDK2,cell-free assay,,competition with immobilised ligand,1 µM,remaining binding,100%
COc1cc(OC)c(C=C2C(O)=Nc3ccccc32)c(OC)c1,CDK2 with cyclin A,cell-free assay,,,0.5 µM,remaining signal,96.3%
CCC(=O)N[C@@H]1CC[C@H](C(=O)N(C)c2ccc(-c3nc4ccccc4o3)cc2)C1,CDK2,cell-free assay,,competition with immobilised ligand,1 µM,remaining binding,100%
Cn1c2c(c3ccccc31)C(C#N)C(C)(C)NC2=O (centres unmarked),CDK2,thermal stability,,DSF,10 µM,ΔTm,-0.1 °C
FC(F)(F)Oc1cccc(-c2cnc3ccc(-c4ccncc4)nn23)c1,CDK2 with cyclin A,enzyme activity,inhibitor,radiometric,1 µM,activity vs control,26%
CC(C)[C@H](CO)Nc1nc(Nc2cccc(Cl)c2)c2ncn(C(C)C)c2n1,CDK2 with cyclin A,cell-free assay,,,0.5 µM,remaining signal,6.91%
Cn1c2c(c3ccc(Cl)c(Cl)c31)C(C#N)C1(CCNCC1)NC2=O (racemic),CDK2,thermal stability,,DSF,10 µM,ΔTm,0.1 °C
Cc1sc(C(=O)NC2COC2)cc1-n1cc(NC(=O)Nc2c(F)cccc2Cl)cn1,CDK2 with cyclin E,enzyme activity,inhibitor,,10 µM,remaining activity,106%
CN(c1ccnc(CNc2nc(Nc3ccc4c(c3)CC(=O)N4)ncc2C(F)(F)F)n1)S(C)(=O)=O,CDK2,cell-free assay,,competition with immobilised ligand,1 µM,remaining binding,89%
COc1cc2c(cc1OC)-c1[nH]nc(Nc3cccc(F)c3)c1C2,CDK2 with cyclin A,cell-free assay,,,0.5 µM,remaining signal,87.5%
O=C(Nc1cnn(-c2csc(C(=O)NC3COC3)c2)c1)Nc1ccccc1Cl,CDK2 with cyclin A,enzyme activity,inhibitor,,5 µM,remaining activity,93.6%
CS(=O)(=O)CCNCc1ccc(-c2ccc3ncnc(Nc4ccc(OCc5cccc(F)c5)c(Cl)c4)c3c2)o1,CDK2 with cyclin A,cell-free assay,,,0.5 µM,remaining signal,94.5%
CC(C)(O)[C@H]1CC[C@H](Nc2ccc3ncc(-c4cccc(C(F)(F)F)c4)n3n2)CC1,"Cyclin-dependent kinase 2, with cyclin A1 (CDK2, Homo sapiens, UniProt P24941)",enzyme activity,inhibitor,,1 µM,remaining activity,78.5%
CC(C)c1ccc(NC(=O)c2cccs2)c(-c2nc3ccccc3[nH]c2=O)c1,CDK2 with cyclin E,enzyme activity,inhibitor,,1 µM,activity vs control,98%
CCC1(CC)NC(=O)c2c(c3ccc(Cl)c(Cl)c3n2C)C1C#N (centres unmarked),CDK2,thermal stability,,DSF,10 µM,ΔTm,-0.4 °C
O=C(Nc1cnn(-c2csc(C(=O)NC3COC3)c2)c1)Nc1c(F)cccc1Cl,"Cyclin-dependent kinase 2, with cyclin E2 (CDK2, Homo sapiens, UniProt P24941)",enzyme activity,inhibitor,,5 µM,remaining activity,98.9%
Cc1cc(NC(=O)c2cccc3cc(-c4cccc5[nH]nc(N)c45)ccc23)ccc1F,CDK2 with cyclin E,enzyme activity,inhibitor,,0.1 µM,activity vs control,103%
Cc1nc(N2CC[C@@H](O)C2)ncc1-c1cc(C(F)(F)F)cc2[nH]ncc12,CDK2,binding,,competition with immobilised ligand,1 µM,remaining binding,94%
N#CCCc1ccc2c(c1)-c1[nH]c3ccc([N+](=O)[O-])cc3c1CC(=O)N2,CDK2 with cyclin A,cell-free assay,,,0.5 µM,remaining signal,2.93%
N#CC1c2c([nH]c3c(Cl)c(Cl)ccc23)C(=O)NC12CCCCC2 (racemic),CDK2,thermal stability,,DSF,10 µM,ΔTm,-0.6 °C
N#Cc1c(NC(=O)c2cccc3ccccc23)sc2c1CCCC2,CDK2 with cyclin E,cell-free assay,,,0.5 µM,remaining signal,89.1%
C[C@H](c1ccnc(Nc2nc3ccc(-c4cc(N(C)C)ncn4)cc3[nH]2)c1)N1CCN(C(=O)CC(F)(F)F)CC1,CDK2,cell-free assay,,competition with immobilised ligand,0.1 µM,remaining binding,100%
CC1(C)NC(=O)c2[nH]c3c(Cl)c(Cl)ccc3c2C1C#N (centres unmarked),CDK2,thermal stability,,DSF,10 µM,ΔTm,-0.3 °C
CC(C)CC(=O)N1CCc2nc(-c3ccc(Br)cc3)nc(N(C)Cc3ccccc3)c2C1,CDK2,cell-free assay,,competition with immobilised ligand,0.1 µM,remaining binding,80%
O=C1NC(=O)c2cc(Nc3ccc(F)cc3)c(Nc3ccc(F)cc3)cc21,CDK2 with cyclin A,cell-free assay,,,0.5 µM,remaining signal,95.3%
Cn1c2c(Cl)c(Cl)ccc2c2cc(N)[nH]c(=O)c21,CDK2,thermal stability,,DSF,10 µM,ΔTm,2.2 °C
Cn1cc(Cl)c2c(Oc3c(F)cc(Nc4cc(Cl)nc(N)n4)cc3F)ccnc21,CDK2,cell-free assay,,competition with immobilised ligand,0.1 µM,remaining binding,100%
Cc1ccc(C(=O)NCc2ccsc2)cc1C#Cc1cn(C(C)C)c2ncnc(N)c12,CDK2 with cyclin E,enzyme activity,inhibitor,,1 µM,activity vs control,108%
Cc1ccc(NC(=O)c2ccc(C)c(C(F)(F)F)c2)cc1C#Cc1nn(C2CCC(O)CC2)c2ncnc(N)c12 (centres unmarked),CDK2 with cyclin A,cell-free assay,,,10 µM,remaining signal,100%
Cc1c[nH]c2nccc(Oc3c(F)cc(Nc4cc(Cl)nc(N)n4)cc3F)c12,CDK2,cell-free assay,,competition with immobilised ligand,0.1 µM,remaining binding,99%
O=C1Cc2c([nH]c3ccc(Br)cc23)-c2ccccc2N1,CDK2 with cyclin E,cell-free assay,,,0.5 µM,remaining signal,51.9%
Cn1c2c(c3ccc(Cl)c(Cl)c31)C(C#N)C1(CCCC1)NC2=O (centres unmarked),CDK2,thermal stability,,DSF,10 µM,ΔTm,-0.5 °C
